{"source": "ChEMBL document CHEMBL3352487", "about": "“Synthesis, antibacterial activity, and biological evaluation of formyl hydroxyamino derivatives as novel potent peptide deformylase inhibitors against drug-resistant bacteria” (Eur J Med Chem, 2014)", "key": {"[1]": {"test_system": "Streptococcus pyogenes", "assay": "Antimicrobial activity against Streptococcus pyogenes 1307006P after 24 hrs by broth microdilution method", "format": "functional", "outline": "(§1)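 Broth microdilution following NCCLS M7-A4; ATCC strains and clinical isolates from a provincial hospital.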"}, "[2]": {"test_system": "Escherichia coli", "assay": "Antimicrobial activity against Escherichia coli isolate 1 after 24 hrs by broth microdilution method", "format": "functional", "conditions": "isolate 1, 24 h", "outline": "as §1"}, "[3]": {"test_system": "Staphylococcus aureus", "assay": "Antimicrobial activity against methicillin-susceptible Staphylococcus aureus after 24 hrs by broth microdilution method", "format": "functional", "outline": "as §1"}, "[4]": {"test_system": "Staphylococcus aureus", "assay": "Antimicrobial activity against methicillin-resistant Staphylococcus aureus after 24 hrs by broth microdilution method", "format": "functional", "outline": "(§2)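 Broth microdilution following NCCLS M7-A4, using ATCC strains and clinical isolates from a provincial hospital.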"}, "[5]": {"test_system": "Enterococcus faecium", "assay": "Antimicrobial activity against Enterococcus faecium X7501 after 24 hrs by broth microdilution method", "format": "functional", "conditions": "X7501, 24 h", "outline": "as §1"}, "[6]": {"test_system": "Streptococcus pneumoniae", "assay": "Antimicrobial activity against Streptococcus pneumoniae ERY2 after 24 hrs by broth microdilution method", "format": "functional", "conditions": "ERY2, 24 h", "outline": "as §1"}, "[7]": {"assay": "Mean residence time (0 to t) in Sprague-Dawley rat at 25 mg/kg, po", "format": "ADME, organism-based", "set-up": "dose 25 mg/kg, route oral", "conditions": "in vivo"}, "[8]": {"test_system": "Haemophilus influenzae", "assay": "Antimicrobial activity against Haemophilus influenzae H128 after 24 hrs by broth microdilution method", "format": "functional", "conditions": "H128, 24 h", "outline": "as §1"}, "[9]": {"test_system": "Staphylococcus aureus", "assay": "Antimicrobial activity against Staphylococcus aureus OXFORD after 24 hrs by broth microdilution method", "format": "functional", "outline": "as §2"}, "[10]": {"test_system": "Streptococcus pyogenes", "assay": "Antimicrobial activity against Streptococcus pyogenes 1308007P after 24 hrs by broth microdilution method", "format": "functional", "outline": "as §1"}, "[11]": {"test_system": "Haemophilus influenzae", "assay": "Antimicrobial activity against Haemophilus influenzae Q1 after 24 hrs by broth microdilution method", "format": "functional", "conditions": "Q1, 24 h", "outline": "as §1"}, "[12]": {"assay": "Clearance in Sprague-Dawley rat at 5 mg/kg, iv", "format": "ADME, organism-based", "set-up": "dose 5 mg/kg, route intravenous", "conditions": "in vivo"}, "[13]": {"test_system": "Staphylococcus aureus", "assay": "Antimicrobial activity against Staphylococcus aureus after 24 hrs by broth microdilution method", "format": "functional", "outline": "as §1"}, "[14]": {"assay": "AUC (0 to t) in Sprague-Dawley rat at 25 mg/kg, po", "format": "ADME, organism-based", "set-up": "dose 25 mg/kg, route oral", "conditions": "plasma"}, "[15]": {"assay": "Tmax in Sprague-Dawley rat at 25 mg/kg, po", "format": "ADME, organism-based", "set-up": "dose 25 mg/kg, route oral", "conditions": "in vivo"}, "[16]": {"biological_target": "T1, hERG (KCNH2) (Homo sapiens, UniProt Q12809)", "T1 sequence (Q12809 whole entry)": "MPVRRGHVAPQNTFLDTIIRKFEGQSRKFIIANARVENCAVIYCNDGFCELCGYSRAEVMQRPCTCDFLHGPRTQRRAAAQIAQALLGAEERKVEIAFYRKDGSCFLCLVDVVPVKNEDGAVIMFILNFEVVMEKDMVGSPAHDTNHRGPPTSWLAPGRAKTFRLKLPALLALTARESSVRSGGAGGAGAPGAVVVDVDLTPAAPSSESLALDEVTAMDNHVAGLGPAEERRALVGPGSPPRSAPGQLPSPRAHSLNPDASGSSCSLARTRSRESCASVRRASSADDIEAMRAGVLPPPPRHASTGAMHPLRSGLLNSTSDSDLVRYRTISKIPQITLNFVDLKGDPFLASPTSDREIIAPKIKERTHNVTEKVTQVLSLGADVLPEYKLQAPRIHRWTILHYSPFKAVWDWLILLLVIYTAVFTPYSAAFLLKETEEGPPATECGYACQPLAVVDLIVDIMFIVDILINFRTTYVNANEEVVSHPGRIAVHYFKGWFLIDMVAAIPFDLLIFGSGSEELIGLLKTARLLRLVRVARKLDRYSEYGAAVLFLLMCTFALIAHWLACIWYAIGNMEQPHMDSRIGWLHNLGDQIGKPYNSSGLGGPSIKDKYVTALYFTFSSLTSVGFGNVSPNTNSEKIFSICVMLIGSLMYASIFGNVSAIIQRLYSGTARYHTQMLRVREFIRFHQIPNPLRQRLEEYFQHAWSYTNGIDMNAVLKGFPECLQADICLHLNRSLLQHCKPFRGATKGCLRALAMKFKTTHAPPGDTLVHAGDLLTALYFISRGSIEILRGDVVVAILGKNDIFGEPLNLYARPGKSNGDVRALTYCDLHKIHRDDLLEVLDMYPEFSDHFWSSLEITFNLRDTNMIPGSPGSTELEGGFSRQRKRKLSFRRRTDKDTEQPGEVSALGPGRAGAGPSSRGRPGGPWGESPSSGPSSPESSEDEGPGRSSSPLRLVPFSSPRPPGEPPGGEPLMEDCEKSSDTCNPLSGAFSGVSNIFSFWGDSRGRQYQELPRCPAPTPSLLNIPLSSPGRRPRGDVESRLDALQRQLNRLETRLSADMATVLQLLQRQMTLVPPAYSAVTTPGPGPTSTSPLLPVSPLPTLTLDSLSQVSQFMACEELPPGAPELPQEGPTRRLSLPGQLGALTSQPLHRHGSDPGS", "assay": "Inhibition of human ERG at 1 uM"}, "[17]": {"assay": "Cmax in Sprague-Dawley rat at 25 mg/kg, po", "format": "ADME, organism-based", "set-up": "dose 25 mg/kg, route oral", "conditions": "in vivo"}, "[18]": {"test_system": "Staphylococcus aureus", "assay": "Antimicrobial activity against Staphylococcus aureus WCUH29 after 24 hrs by broth microdilution method", "format": "functional", "conditions": "WCUH29, 24 h", "outline": "as §1"}, "[19]": {"test_system": "Escherichia coli", "assay": "Antimicrobial activity against Escherichia coli isolate 3 after 24 hrs by broth microdilution method", "format": "functional", "conditions": "isolate 3, 24 h", "outline": "as §1"}, "[20]": {"test_system": "Escherichia coli", "assay": "Antimicrobial activity against Escherichia coli isolate 2 after 24 hrs by broth microdilution method", "format": "functional", "conditions": "isolate 2, 24 h", "outline": "as §1"}, "[21]": {"assay": "AUC (0 to t) in Sprague-Dawley rat at 5 mg/kg, iv", "format": "ADME, organism-based", "set-up": "dose 5 mg/kg, route intravenous", "conditions": "plasma"}, "[22]": {"assay": "Mean residence time (0 to t) in Sprague-Dawley rat at 5 mg/kg, iv", "format": "ADME, organism-based", "set-up": "dose 5 mg/kg, route intravenous", "conditions": "in vivo"}, "[23]": {"test_system": "Enterococcus faecalis", "assay": "Antimicrobial activity against Enterococcus faecalis Isolate 1 after 24 hrs by broth microdilution method", "format": "functional", "conditions": "Isolate 1, 24 h", "outline": "as §1"}, "[24]": {"assay": "Oral bioavailability in Sprague-Dawley rat at 25 mg/kg", "format": "ADME, organism-based", "conditions": "in vivo"}, "[25]": {"test_system": "Streptococcus pneumoniae", "assay": "Antimicrobial activity against Streptococcus pneumoniae 1629 after 24 hrs by broth microdilution method", "format": "functional", "conditions": "Streptococcus pneumoniae, 1629, 24 h", "outline": "as §1"}, "[26]": {"assay": "Volume of distribution at steady state in Sprague-Dawley rat at 5 mg/kg, iv", "format": "ADME, organism-based", "set-up": "dose 5 mg/kg, route intravenous", "conditions": "in vivo, read-out: Vdss"}, "[27]": {"assay": "Half life in Sprague-Dawley rat at 5 mg/kg, iv", "format": "ADME, organism-based", "set-up": "dose 5 mg/kg, route intravenous", "conditions": "in vivo"}, "[28]": {"assay": "AUC (0 to infinity) in Sprague-Dawley rat at 25 mg/kg, po", "format": "ADME, organism-based", "set-up": "dose 25 mg/kg, route oral, time infinity", "conditions": "plasma"}, "[29]": {"test_system": "Streptococcus pneumoniae", "assay": "Antimicrobial activity against Streptococcus pneumoniae N1387 after 24 hrs by broth microdilution method", "format": "functional", "conditions": "N1387, 24 h", "outline": "as §1"}, "[30]": {"test_system": "Moraxella catarrhalis", "assay": "Antimicrobial activity against Moraxella catarrhalis 1502 after 24 hrs by broth microdilution method", "format": "functional", "conditions": "Moraxella catarrhalis, 1502, 24 h", "outline": "as §1"}, "[31]": {"assay": "AUC (0 to infinity) in Sprague-Dawley rat at 5 mg/kg, iv", "format": "ADME, organism-based", "set-up": "time infinity, dose 5 mg/kg, route intravenous", "conditions": "plasma"}, "[32]": {"biological_target": "T1, hERG (KCNH2)", "assay": "Inhibition of human ERG at 10 uM"}, "[33]": {"assay": "Half life in Sprague-Dawley rat at 25 mg/kg, po", "format": "ADME, organism-based", "set-up": "dose 25 mg/kg, route oral", "conditions": "in vivo"}, "[34]": {"test_system": "Haemophilus influenzae", "assay": "Antimicrobial activity against AcrA-deficient Haemophilus influenzae H128 after 24 hrs by broth microdilution method", "format": "functional", "conditions": "H128, 24 h", "outline": "as §1"}, "[35]": {"test_system": "Staphylococcus epidermidis", "assay": "Antimicrobial activity against Staphylococcus epidermidis after 24 hrs by broth microdilution method", "format": "functional", "outline": "as §1"}}, "data": [{"smiles": "Cc1cnc(NC(=O)[C@@H]2C=CCN2C(=O)[C@H](CC2CCCC2)CN(O)C=O)s1", "values": [{"measurement": "MIC", "setting": "[1]", "result": 0.25, "unit": "µg/mL"}, {"measurement": "MIC", "setting": "[2]", "result": 16, "unit": "µg/mL"}, {"measurement": "MIC", "setting": "[3]", "result": 0.25, "unit": "µg/mL"}, {"measurement": "MIC", "setting": "[4]", "result": 0.125, "unit": "µg/mL"}, {"measurement": "MIC", "setting": "[5]", "result": 0.5, "unit": "µg/mL"}, {"measurement": "MIC", "setting": "[6]", "result": 0.5, "unit": "µg/mL"}, {"measurement": "MRT last", "setting": "[7]", "result": 3.39, "unit": "h"}, {"measurement": "MIC", "setting": "[8]", "result": 2, "unit": "µg/mL"}, {"measurement": "MIC", "setting": "[9]", "result": 0.25, "unit": "µg/mL"}, {"measurement": "MIC", "setting": "[10]", "result": 0.5, "unit": "µg/mL"}, {"measurement": "MIC", "setting": "[11]", "result": 2, "unit": "µg/mL"}, {"measurement": "clearance", "setting": "[12]", "result": 18.6, "unit": "mL/min/kg"}, {"measurement": "MIC", "setting": "[13]", "result": 0.0312, "unit": "µg/mL"}, {"measurement": "AUC(0-t)", "setting": "[14]", "result": 12200, "unit": "ng·h/mL"}, {"measurement": "Tmax", "setting": "[15]", "result": 37.5, "unit": "min"}, {"measurement": "inhibition at 1 µM", "setting": "[16]", "result": 5.38, "unit": "%"}, {"measurement": "Cmax", "setting": "[17]", "result": 4560, "unit": "ng/mL"}, {"measurement": "MIC", "setting": "[18]", "result": "≤ 0.06", "unit": "µg/mL"}, {"measurement": "MIC", "setting": "[19]", "result": 32, "unit": "µg/mL"}, {"measurement": "MIC", "setting": "[20]", "result": 16, "unit": "µg/mL"}, {"measurement": "AUC(0-t)", "setting": "[21]", "result": 4700, "unit": "ng·h/mL"}, {"measurement": "MRT last", "setting": "[22]", "result": 1.24, "unit": "h"}, {"measurement": "MIC", "setting": "[23]", "result": 2, "unit": "µg/mL"}, {"measurement": "bioavailability", "setting": "[24]", "result": 52.3, "unit": "%"}, {"measurement": "MIC", "setting": "[25]", "result": 0.5, "unit": "µg/mL"}, {"measurement": "Vd", "setting": "[26]", "result": 1.37, "unit": "L/kg"}, {"measurement": "half-life", "setting": "[27]", "result": 161, "unit": "min"}, {"measurement": "AUC(0-inf)", "setting": "[28]", "result": 12300, "unit": "ng·h/mL"}, {"measurement": "MIC", "setting": "[29]", "result": 0.25, "unit": "µg/mL"}, {"measurement": "MIC", "setting": "[30]", "result": "≤ 0.06", "unit": "µg/mL"}, {"measurement": "AUC(0-inf)", "setting": "[31]", "result": 4700, "unit": "ng·h/mL"}, {"measurement": "inhibition at 10 µM", "setting": "[32]", "result": 15.9, "unit": "%"}, {"measurement": "half-life", "setting": "[33]", "result": 199, "unit": "min"}, {"measurement": "MIC", "setting": "[34]", "result": "≤ 0.06", "unit": "µg/mL"}, {"measurement": "MIC", "setting": "[35]", "result": 0.0625, "unit": "µg/mL"}]}, {"smiles": "C=C1C[C@@H](C(=O)Nc2ccc(F)cn2)N(C(=O)[C@H](CCCC)CN(O)C=O)C1", "values": [{"measurement": "MIC", "setting": "[1]", "result": 4, "unit": "µg/mL"}, {"measurement": "MIC", "setting": "[2]", "result": 32, "unit": "µg/mL"}, {"measurement": "MIC", "setting": "[3]", "result": 1, "unit": "µg/mL"}, {"measurement": "MIC", "setting": "[4]", "result": 0.125, "unit": "µg/mL"}, {"measurement": "MIC", "setting": "[5]", "result": 4, "unit": "µg/mL"}, {"measurement": "MIC", "setting": "[6]", "result": 8, "unit": "µg/mL"}, {"measurement": "MIC", "setting": "[8]", "result": 16, "unit": "µg/mL"}, {"measurement": "MIC", "setting": "[9]", "result": 4, "unit": "µg/mL"}, {"measurement": "MIC", "setting": "[10]", "result": 4, "unit": "µg/mL"}, {"measurement": "MIC", "setting": "[11]", "result": 16, "unit": "µg/mL"}, {"measurement": "MIC", "setting": "[13]", "result": 0.5, "unit": "µg/mL"}, {"measurement": "MIC", "setting": "[18]", "result": 0.5, "unit": "µg/mL"}, {"measurement": "MIC", "setting": "[19]", "result": "> 64", "unit": "µg/mL"}, {"measurement": "MIC", "setting": "[20]", "result": "> 64", "unit": "µg/mL"}, {"measurement": "MIC", "setting": "[23]", "result": 32, "unit": "µg/mL"}, {"measurement": "MIC", "setting": "[25]", "result": 16, "unit": "µg/mL"}, {"measurement": "MIC", "setting": "[29]", "result": 4, "unit": "µg/mL"}, {"measurement": "MIC", "setting": "[30]", "result": 0.25, "unit": "µg/mL"}, {"measurement": "MIC", "setting": "[34]", "result": 0.5, "unit": "µg/mL"}, {"measurement": "MIC", "setting": "[35]", "result": 0.25, "unit": "µg/mL"}]}]}
